Test results from ChEMBL document CHEMBL3612020.
One block for each molecule: values may come before it. Calls of active or inactive are those of the source. The rule behind the calls is not given here.

What was measured:
[1] = Metabolic stability in mouse liver microsomes assessed as compound remaining at 5 uM after 60 mins by LC/MS/MS analysis in presence of NADPH; assay type: ADME; settings: 1 h
How it was run: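 Mouse liver microsomes (0.5 mg/mL) with 5 µM test compound in 100 mM potassium phosphate pH 7.4 plus NADPH regenerating system (1.3 mM NADPH). Reaction started with microsomes, run in duplicate for 60 min, quenched with cold acetonitrile containing internal standard. Parent quantified by LC/MS/MS; cofactor-free controls included.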

[2] = Metabolic stability in mouse liver microsomes assessed as compound remaining at 5 uM after 60 mins by LC/MS/MS analysis in presence of UDPGA; assay type: ADME; settings: 1 h
How it was run: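 Glucuronidation in mouse liver microsomes (0.5 mg/mL): 50 mM Tris-HCl pH 7.5, 8 mM MgCl2, 25 µg/mL alamethicin, pre-incubated at 37 °C. Started with 2 mM UDPGA (final), in duplicate, for 60 min. Quenched with cold acetonitrile plus internal standard; LC/MS/MS read-out, with cofactor-free controls.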

[3] = target: T1, D-amino-acid oxidase (Homo sapiens, UniProt P14920); assay: Inhibition of recombinant human DAAO expressed in HEK cells using D-serine as substrate assessed as formation of alpha-keto acid, ammonia, […] after 20 mins by horseradish peroxidase/o-phenylenediamine-based assay; design: species or system HEK293
How it was run: (§1)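 Human DAAO from HEK cells: lysate in 50 mM Tris pH 8.5 with 100 µM FAD, sonicated, then ion-exchange purified with a 0–0.5 M NaCl gradient. […] Enzyme set to give 2.0 mOD/min uninhibited. Rate read as absorbance change at 411 nm. Mean ± SD of ≥4 experiments in most cases.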

[4] = target: T1, D-amino-acid oxidase; assay: Inhibition of DAAO (unknown origin); how it was run: as §1
[5] = AUClast in CD1 mouse at 30 mg/kg, iv; assay type: ADME, organism-based; design: dose 30 mg/kg, route intravenous, time 0 - last; settings: in vivo
How it was run: (§2)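 Male CD1 mice, n = 3 per time point, dosed iv or po. About 1 mL blood taken by cardiac puncture into heparinized tubes, kept on wet ice, centrifuged 10 min at 800 g, 4 °C. Plasma stored at −80 °C; drug levels measured by HPLC–QTOF-MS.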

[6] = target: T2, Glutamate NMDA receptor; GRIN1/GRIN2A (Homo sapiens) (UniProt Q05586+Q12879); assay: Inhibition of NMDA receptor MK801 binding site (unknown origin) at 10 uM relative to control; assay type: protein-complex assay
[7] = target: T2, Glutamate NMDA receptor; GRIN1/GRIN2A (Homo sapiens); assay: Inhibition of NMDA receptor glycine binding site (unknown origin) at 10 uM relative to control; assay type: protein-complex assay
[8] = test system: Mus musculus; assay: Increase in plasma Cmax of D-serine in CD1 mouse at 30 mg/kg, po; assay type: ADME, organism-based; settings: in vivo
[9] = test system: Mus musculus; assay: Oral bioavailability in CD1 mouse at 30 mg/kg; assay type: ADME, organism-based; settings: in vivo; how it was run: as §2
[10] = target: T2, Glutamate NMDA receptor; GRIN1/GRIN2A (Homo sapiens); assay: Inhibition of NMDA receptor agonist binding site (unknown origin) at 10 uM relative to control; assay type: protein-complex assay
[11] = Volume of distribution in CD1 mouse at 30 mg/kg, iv; assay type: ADME, organism-based; settings: in vivo; how it was run: as §2
[12] = test system: Salmonella typhimurium; assay: Mutagenicity in Salmonella typhimurium TA100 by Ames test in absence of S9 mixture; assay type: toxicity, organism-based; settings: salmonella enterica subsp. enterica serovar typhimurium
[13] = target: T1, D-amino-acid oxidase; assay: Inhibition of recombinant human DAAO expressed in HEK cells in presence of 10 to 100 uM of FAD; assay type: cell-based; settings: HEK293
How it was run: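 Reactions ran in 50 mM Tris pH 8.5 with 2% DMSO final, for 20 min at room temperature. Absorbance rate was read at 411 nm. IC50 was determined with FAD raised from 10 to 100 µM.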

[14] = target: T3, MAO-A (Homo sapiens, UniProt P21397); assay: Inhibition of MAO-A (unknown origin) at 10 uM relative to control
T3 sequence (P21397 whole entry): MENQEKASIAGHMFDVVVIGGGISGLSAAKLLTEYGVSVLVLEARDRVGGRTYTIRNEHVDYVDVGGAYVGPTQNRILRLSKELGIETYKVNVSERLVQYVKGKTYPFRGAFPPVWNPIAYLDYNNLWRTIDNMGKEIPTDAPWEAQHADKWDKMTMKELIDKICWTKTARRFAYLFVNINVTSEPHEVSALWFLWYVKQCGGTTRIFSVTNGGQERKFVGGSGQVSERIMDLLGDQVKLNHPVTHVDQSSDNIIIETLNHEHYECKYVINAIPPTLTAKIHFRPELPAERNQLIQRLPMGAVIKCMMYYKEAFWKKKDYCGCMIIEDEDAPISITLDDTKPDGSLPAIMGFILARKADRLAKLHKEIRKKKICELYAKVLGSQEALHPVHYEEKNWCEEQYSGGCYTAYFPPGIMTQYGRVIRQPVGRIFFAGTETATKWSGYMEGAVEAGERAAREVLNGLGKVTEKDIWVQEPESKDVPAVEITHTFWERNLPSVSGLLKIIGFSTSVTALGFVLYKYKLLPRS

[15] = test system: Mus musculus; assay: Decrease in plasma clearance of D-serine in CD1 mouse assessed as D-serine AUC (0 to 6 hrs) at 30 mg/kg, po (R[…]microg.hr/ml); assay type: functional
[16] = Clearance in CD1 mouse at 30 mg/kg, iv; assay type: ADME, organism-based; settings: in vivo; how it was run: as §2
[17] = target: T4, MAO-B (Homo sapiens, UniProt P27338); assay: Inhibition of MAO-B (unknown origin) at 10 uM relative to control
T4 sequence (P27338 whole entry): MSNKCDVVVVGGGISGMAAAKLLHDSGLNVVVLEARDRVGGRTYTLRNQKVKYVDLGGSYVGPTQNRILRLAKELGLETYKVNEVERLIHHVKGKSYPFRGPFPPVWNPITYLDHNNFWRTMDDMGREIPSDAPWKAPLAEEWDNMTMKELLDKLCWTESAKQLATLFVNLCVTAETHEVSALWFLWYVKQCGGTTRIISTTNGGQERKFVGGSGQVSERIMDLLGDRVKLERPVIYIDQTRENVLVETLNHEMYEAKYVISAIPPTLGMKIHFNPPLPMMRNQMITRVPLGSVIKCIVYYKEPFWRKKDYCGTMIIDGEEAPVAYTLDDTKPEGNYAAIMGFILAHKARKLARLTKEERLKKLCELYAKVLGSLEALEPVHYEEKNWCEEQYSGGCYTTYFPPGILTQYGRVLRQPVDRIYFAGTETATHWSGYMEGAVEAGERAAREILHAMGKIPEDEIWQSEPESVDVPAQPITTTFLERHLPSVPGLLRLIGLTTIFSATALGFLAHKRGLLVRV

[18] = test system: Mus musculus; assay: Ratio of drug level in brain to plasma in CD1 mouse at 30 mg/kg, po; assay type: ADME, organism-based
[19] = Terminal half life in CD1 mouse at 30 mg/kg, iv; assay type: ADME, organism-based; settings: in vivo, read-out: beta t1/2 (converted); how it was run: as §2
[20] = AUClast in CD1 mouse at 30 mg/kg, po; assay type: ADME, organism-based; design: dose 30 mg/kg, route oral, time 0 - last; settings: in vivo; how it was run: as §2
[21] = target: Voltage-gated inwardly rectifying potassium channel KCNH2 (Homo sapiens, UniProt Q12809); assay: Inhibition of human ERG up to 25 uM
Sequence of Voltage-gated inwardly rectifying potassium channel KCNH2 (Q12809 whole entry): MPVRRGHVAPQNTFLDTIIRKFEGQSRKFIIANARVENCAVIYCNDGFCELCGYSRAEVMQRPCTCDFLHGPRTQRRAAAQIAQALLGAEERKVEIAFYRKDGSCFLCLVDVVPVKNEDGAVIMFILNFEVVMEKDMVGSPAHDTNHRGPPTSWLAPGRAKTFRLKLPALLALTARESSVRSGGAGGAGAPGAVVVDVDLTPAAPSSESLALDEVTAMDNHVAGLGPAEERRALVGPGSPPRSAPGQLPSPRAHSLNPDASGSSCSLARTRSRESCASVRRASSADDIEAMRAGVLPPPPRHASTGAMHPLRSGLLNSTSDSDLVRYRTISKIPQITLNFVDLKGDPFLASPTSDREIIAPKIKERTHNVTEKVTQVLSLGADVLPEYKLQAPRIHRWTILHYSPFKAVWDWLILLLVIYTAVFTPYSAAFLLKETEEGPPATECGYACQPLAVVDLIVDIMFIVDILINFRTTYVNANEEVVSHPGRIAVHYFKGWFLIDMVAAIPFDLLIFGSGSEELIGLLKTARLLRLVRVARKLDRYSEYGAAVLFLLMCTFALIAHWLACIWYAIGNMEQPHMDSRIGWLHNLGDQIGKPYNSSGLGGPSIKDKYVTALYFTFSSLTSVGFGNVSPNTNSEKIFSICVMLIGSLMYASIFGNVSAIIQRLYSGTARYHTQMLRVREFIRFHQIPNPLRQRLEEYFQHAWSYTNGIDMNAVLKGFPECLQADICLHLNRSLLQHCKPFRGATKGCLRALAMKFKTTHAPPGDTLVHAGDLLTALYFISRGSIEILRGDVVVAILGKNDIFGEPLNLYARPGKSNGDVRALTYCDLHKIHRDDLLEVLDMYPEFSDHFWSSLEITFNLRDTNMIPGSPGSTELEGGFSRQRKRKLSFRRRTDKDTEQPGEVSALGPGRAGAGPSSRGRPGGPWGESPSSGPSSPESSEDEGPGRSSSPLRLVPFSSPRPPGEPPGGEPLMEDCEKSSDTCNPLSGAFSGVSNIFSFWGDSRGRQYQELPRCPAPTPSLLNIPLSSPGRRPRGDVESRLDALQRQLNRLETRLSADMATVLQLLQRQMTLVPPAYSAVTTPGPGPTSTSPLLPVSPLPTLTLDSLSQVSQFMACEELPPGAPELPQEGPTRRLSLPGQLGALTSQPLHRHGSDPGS

[22] = Tmax in CD1 mouse at 30 mg/kg, po; assay type: ADME, organism-based; settings: in vivo; how it was run: as §2
[23] = target: T1, D-amino-acid oxidase; assay: Competitive inhibition of recombinant human DAAO expressed in HEK cells by double reciprocal plot analysis in presence of D-serine; design: species or system HEK293
How it was run: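 hDAAO was purified from HEK cell lysate by ion-exchange FPLC. […] Activity was read as the rate of absorbance change at 411 nm. The mode of inhibition and Ki came from a double reciprocal plot.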

[24] = target: T5, Glycine receptor subunit alpha-1 (Homo sapiens) (UniProt P23415); assay: Inhibition of strychnine-sensitive glycine receptor (unknown origin) at 10 uM relative to control
T5 sequence (whole entry): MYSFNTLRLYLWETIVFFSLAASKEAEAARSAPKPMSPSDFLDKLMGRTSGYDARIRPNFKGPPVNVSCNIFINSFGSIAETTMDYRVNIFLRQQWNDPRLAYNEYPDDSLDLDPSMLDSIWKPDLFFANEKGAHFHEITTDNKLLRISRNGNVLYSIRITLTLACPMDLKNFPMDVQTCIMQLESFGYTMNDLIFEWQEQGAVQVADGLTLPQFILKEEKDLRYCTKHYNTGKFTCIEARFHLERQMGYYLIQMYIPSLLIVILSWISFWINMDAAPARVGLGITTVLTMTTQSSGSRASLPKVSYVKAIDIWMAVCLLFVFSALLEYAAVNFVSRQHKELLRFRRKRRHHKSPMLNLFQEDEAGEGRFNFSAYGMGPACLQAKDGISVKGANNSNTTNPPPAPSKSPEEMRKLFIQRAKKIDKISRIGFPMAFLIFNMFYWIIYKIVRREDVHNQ

[25] = Cmax in CD1 mouse at 30 mg/kg, po; assay type: ADME, organism-based; design: dose 30 mg/kg, route oral; settings: in vivo; how it was run: as §2
[26] = target: T2, Glutamate NMDA receptor; GRIN1/GRIN2A (Homo sapiens); assay: Inhibition of NMDA receptor phencyclidine binding site (unknown origin) at 10 uM relative to control; assay type: protein-complex assay
[27] = test system: Salmonella typhimurium; assay: Mutagenicity in Salmonella typhimurium TA100 by Ames test in presence of S9 mixture; assay type: toxicity, organism-based; settings: salmonella enterica subsp. enterica serovar typhimurium

SMILES: O=c1[nH]c(=S)n(CCc2ccccc2)nc1O
Stability [1]: 87%
Stability [2]: >= 99%

SMILES: O=c1cc(CSc2ccc(Cl)c(Cl)c2)occ1O
Stability [2]: 5%

SMILES: O=C(Cn1nc(O)c(=O)[nH]c1=O)c1ccccc1
IC50 [3]: 850 nM

SMILES: O=c1[nH]c(=O)n(Cc2ccccc2)nc1O
IC50 [3]: 5100 nM

SMILES: CO/N=C(\C(=O)N[C@@H]1C(=O)N2C(C(=O)O)=C(CSc3nc(=O)c(=O)[nH]n3C)CS[C@H]12)c1csc(N)n1 [CEFTRIAXONE]
IC50 [4]: 10000 nM

SMILES: O=c1[nH]c(=O)n(Cc2cccc3ccccc23)nc1O
AUC(0-t) [5]: 16300 ng·h/mL
inhibition [6]: < 5%
inhibition [7]: 22%
Activity [8]: Not Active
F [9]: 79%
inhibition [10]: < 5%
Vd [11]: 0.8 L/kg
Activity [12]: Non-toxic
inhibition [13]: Active
inhibition at 10 µM [14]: ≤ 5%
Activity [15]: 96.9 µg·h/mL
clearance [16]: 10.2 mL/min/kg
inhibition at 10 µM [17]: ≤ 5%
Stability [1]: >= 99%
BPR [18]: 0.01
half-life [19]: 54 min
Stability [2]: >= 99%
AUC(0-t) [20]: 12900 ng·h/mL
inhibition (INH) [21]: Not Active
Tmax [22]: 4.8 min
Ki [23]: 60 nM
inhibition [24]: < 5%
Cmax [25]: 13800 ng/mL
inhibition [26]: < 5%
Activity [27]: Non-toxic

SMILES: O=c1[nH]c(=O)n(CCn2cnc3ccccc32)nc1O
IC50 [3]: 440 nM

SMILES: O=c1[nH]c(=O)n(CCc2ccc(O)cc2)nc1O
IC50 [3]: 110 nM

SMILES: O=c1[nH]c(=O)n(CC(O)c2ccccc2)nc1O (stereo not drawn)
IC50 [3]: 470 nM

SMILES: O=c1[nH]c(=O)n(CCc2ccc(Oc3ccccc3)cc2)nc1O
IC50 [3]: 80 nM

Continued by falling IC50 [3], values first:

IC50 [3]: 3300 nM
SMILES: CC(Cn1nc(O)c(=O)[nH]c1=O)c1ccccc1 (stereo not drawn)

IC50 [3]: 760 nM
SMILES: O=c1[nH]c(=O)n(CCc2ccccn2)nc1O

IC50 [3]: 310 nM
SMILES: O=c1[nH]c(=O)n(CCn2ccc3cccnc32)nc1O

IC50 [3]: 240 nM
SMILES: O=c1[nH]c(=O)n(CCc2cccc(Oc3ccccc3)c2)nc1O

IC50 [3]: 80 nM
Stability [2]: <= 1%
SMILES: O=c1[nH]c(=O)n(CCc2ccccc2)cc1O

IC50 [3]: 50 nM
SMILES: O=c1[nH]c(=O)n(CCc2ccc(-c3ccccc3)cc2)nc1O

IC50 [3]: 40 nM
SMILES: O=c1[nH]c(=O)n(CCc2ccc(Cl)cc2)nc1O
